This note sets out measurements from ChEMBL document CHEMBL4359813, “Synthesis and antimycobacterial activity of imidazo[1,2-b][1,2,4,5]tetrazines” (2019).

Structures are written as SMILES. Values after ≈ are worked out from the molar mass of the structure shown. Active and inactive are the calls of the source. No cut-off for these calls is given here.

Assay [1] has as its system Mycolicibacterium smegmatis. Kind of assay: Antimycobacterial activity against Mycobacterium smegmatis atR33 assessed as decrease in drug resistance development at 10 ug/disc after 2 to 3 days by paper disc method. The class given is functional, organism-based. The method, boiled down:
(§1)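 Mutant M. smegmatis strains were grown in Middlebrook 7H9/OADC/Tween/glycerol to OD600 1.2. Cultures were diluted 1:9:10 (culture:water:M290) and overlaid on M290 agar. Commercial or impregnated paper discs were applied and plates incubated 2–3 days at 37 °C. Inhibition halos were measured to 1 mm, run in triplicate, mean ± SD.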

Assay [2] has as its system Mycolicibacterium smegmatis. Description: Antimycobacterial activity against Mycobacterium smegmatis atR9 assessed as decrease in drug resistance development at 10 ug/disc after 2 to 3 days by paper disc method. Type of assay: functional, organism-based. The method, boiled down: (§2)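 Drug-resistant M. smegmatis mc2 155 mutants, isolated on M290 agar with 3.5-4× MIC of compound and resistance re-confirmed, grown in Middlebrook 7H9 (OADC, 0.1% Tween-80, 0.4% glycerol) to OD600 1.2. Diluted 1:9:10 culture:water:M290 and poured as top layer on M290 agar. Impregnated paper discs applied; 37 °C for 2–3 days. Halos measured to nearest 1 mm; triplicates, mean ± SD versus control strain.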

Assay [3] has as its system Mycolicibacterium smegmatis. Kind of assay: Antimycobacterial activity against Mycobacterium smegmatis atR10 assessed as decrease in drug resistance development at 10 ug/disc after 2 to 3 days by paper disc method. The class given is functional, organism-based. The method, boiled down: as §1
The subject of assay [4] is Mycolicibacterium smegmatis. Description: Antimycobacterial activity against Mycobacterium smegmatis atR37 assessed as decrease in drug resistance development at 10 ug/disc after 2 to 3 days by paper disc method. The class given is functional, organism-based. The method, boiled down:
as §2

Assay [5] concerns Mycolicibacterium smegmatis. Kind of assay: Antimycobacterial activity against Mycobacterium smegmatis atR2 assessed as decrease in drug resistance development at 2 ug/disc after 2 to 3 days by paper disc method. Type of assay: functional, organism-based. The method, boiled down: as §1
In assay [6] the test system is Mycolicibacterium smegmatis. Description: Antimycobacterial activity against Mycobacterium smegmatis atR40 assessed as decrease in drug resistance development at 2 ug/disc after 2 to 3 days by paper disc method. Type of assay: functional, organism-based. The method, boiled down: as §2
The test system of assay [7] is Mycolicibacterium smegmatis. Kind of assay: Antimycobacterial activity against Mycobacterium smegmatis atR19 assessed as decrease in drug resistance development at 2 ug/disc after 2 to 3 days by paper disc method. The class given is functional, organism-based. The method, boiled down:
as §1

The subject of assay [8] is Mycolicibacterium smegmatis. Description: Antimycobacterial activity against Mycobacterium smegmatis atR11 assessed as decrease in drug resistance development at 40 nmol/disc after 2 to 3 days by paper disc method. Type of assay: functional, organism-based. The method, boiled down: as §1
Assay [9] concerns Mycolicibacterium smegmatis. Description: Antimycobacterial activity against Mycobacterium smegmatis atR37 assessed as decrease in drug resistance development at 40 nmol/disc after 2 to 3 days by paper disc method. Type of assay: functional, organism-based. The method, boiled down: as §2
The test system of assay [10] is Mycolicibacterium smegmatis MC2 155. Description: Inhibition of STPK in Mycobacterium smegmatis MC2 155 expressing aminoglycoside phophotransferase-8 assessed as growth inhibition at 5 nmol/disk after 18 hrs in presence of kanamycin by paper disk method.
Assay [11] has as its system Mycolicibacterium smegmatis. Kind of assay: Antimycobacterial activity against Mycobacterium smegmatis atR37 in liquid medium after 48 hrs by two-fold serial dilution method. Conditions: atR37, 48 h. The class given is functional. The method, boiled down: (§3)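 M. smegmatis resistant mutants were isolated on M290 agar containing 3.5-4× MIC of the test compound at 30°C and resistance was reconfirmed. MIC was then run in Lemco-Tw broth (Tween-80 0.05%). An overnight culture was diluted 1:200, and two-fold serial dilutions in DMSO were added. Plates were incubated at 37°C and 250 rpm for 48 h. MIC was read as the lowest concentration with no visible growth.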

For assay [12], the system named is Mycolicibacterium smegmatis. Kind of assay: Antimycobacterial activity against Mycobacterium smegmatis atR2 in liquid medium after 48 hrs by two-fold serial dilution method. Type of assay: functional. The following applies: atR2, 48 h. The method, boiled down:
as §3

In assay [13] the test system is Mycolicibacterium smegmatis. Description: Antimycobacterial activity against Mycobacterium smegmatis atR8 in liquid medium after 48 hrs by two-fold serial dilution method. Type of assay: functional. Conditions: atR8, 48 h. The method, boiled down: as §3
The test system of assay [14] is Mycolicibacterium smegmatis. Description: Antimycobacterial activity against Mycobacterium smegmatis atR8 assessed as decrease in drug resistance development at 40 nmol/disc after 2 to 3 days by paper disc method. The class given is functional, organism-based. The method, boiled down: as §2
Assay [15] has as its system Mycolicibacterium smegmatis. Description: Antimycobacterial activity against Mycobacterium smegmatis atR1 in liquid medium after 48 hrs by two-fold serial dilution method. The class given is functional. Conditions: atR1, 48 h. The method, boiled down: as §3
The test system of assay [16] is Mycolicibacterium smegmatis. Description: Antimycobacterial activity against Mycobacterium smegmatis MC2 155 in liquid medium after 48 hrs by two-fold serial dilution method. Type of assay: functional. The following applies: MC2 155, 48 h. The method, boiled down: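 M. smegmatis mc2 155 grown overnight in Lemco-Tw broth, diluted 1:200 in fresh broth. […] Top wells could carry 4% DMSO. Incubated 48 h at 37 °C with shaking at 250 rpm. MIC is the lowest concentration with no visible growth.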

Assay [17] has as its system Mycolicibacterium smegmatis. Kind of assay: Antimycobacterial activity against Mycobacterium smegmatis atR11 in liquid medium after 48 hrs by two-fold serial dilution method. Type of assay: functional. The following applies: atR11, 48 h. The method, boiled down: as §3
Assay [18] concerns Mycolicibacterium smegmatis. Description: Antimycobacterial activity against Mycobacterium smegmatis atR33 assessed as decrease in drug resistance development at 40 nmol/disc after 2 to 3 days by paper disc method. Type of assay: functional, organism-based. The method, boiled down: as §1
Assay [19] deals with Mycolicibacterium smegmatis. Kind of assay: Antimycobacterial activity against Mycobacterium smegmatis atR1 assessed as decrease in drug resistance development at 40 nmol/disc after 2 to 3 days by paper disc method. Type of assay: functional, organism-based. The method, boiled down: as §1
Assay [20] has as its system Mycolicibacterium smegmatis. Kind of assay: Antimycobacterial activity against Mycobacterium smegmatis atR9 in liquid medium after 48 hrs by two-fold serial dilution method. The class given is functional. Conditions: atR9, 48 h. The method, boiled down:
as §3

For assay [21], the system named is Mycolicibacterium smegmatis. Description: Antimycobacterial activity against Mycobacterium smegmatis atR17 in liquid medium after 48 hrs by two-fold serial dilution method. Conditions: atR17, 48 h. Type of assay: functional. The method, boiled down: as §3
Assay [22] has as its system Mycolicibacterium smegmatis. Description: Antimycobacterial activity against Mycobacterium smegmatis atR17 assessed as decrease in drug resistance development at 40 nmol/disc after 2 to 3 days by paper disc method. Type of assay: functional, organism-based. The method, boiled down: as §1
Assay [23] relates to Mycobacterium tuberculosis. Description: Antimycobacterial activity against Mycobacterium tuberculosis H37Rv in liquid medium. Type of assay: functional. The method, boiled down:
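M. tuberculosis H37Rv; MIC determined in liquid medium on the automated Bactec MGIT 960 system.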

Assay [24] relates to Mycolicibacterium smegmatis. Kind of assay: Antimycobacterial activity against Mycobacterium smegmatis atR33 in liquid medium after 48 hrs by two-fold serial dilution method. Type of assay: functional. Conditions: atR33, 48 h. The method, boiled down: as §3
The subject of assay [25] is Mycolicibacterium smegmatis. Description: Antimycobacterial activity against Mycobacterium smegmatis atR2 assessed as decrease in drug resistance development at 40 nmol/disc after 2 to 3 days by paper disc method. The class given is functional, organism-based. The method, boiled down: as §1
The subject of assay [26] is Mycolicibacterium smegmatis. Kind of assay: Antimycobacterial activity against Mycobacterium smegmatis atR19 assessed as decrease in drug resistance development at 40 nmol/disc after 2 to 3 days by paper disc method. Type of assay: functional, organism-based. The method, boiled down:
as §1

Assay [27] relates to Mycolicibacterium smegmatis. Description: Antimycobacterial activity against Mycobacterium smegmatis atR14 in liquid medium after 48 hrs by two-fold serial dilution method. Type of assay: functional. The following applies: atR14, 48 h. The method, boiled down: as §3
Assay [28] has as its system Mycolicibacterium smegmatis. Kind of assay: Antimycobacterial activity against Mycobacterium smegmatis atR14 assessed as decrease in drug resistance development at 40 nmol/disc after 2 to 3 days by paper disc method. Type of assay: functional, organism-based. The method, boiled down: as §1
Assay [29] concerns Mycolicibacterium smegmatis. Kind of assay: Antimycobacterial activity against Mycobacterium smegmatis atR40 in liquid medium after 48 hrs by two-fold serial dilution method. Type of assay: functional. Conditions: atR40, 48 h. The method, boiled down:
as §3

Assay [30] relates to Mycolicibacterium smegmatis. Description: Antimycobacterial activity against Mycobacterium smegmatis atR10 assessed as decrease in drug resistance development at 40 nmol/disc after 2 to 3 days by paper disc method. Type of assay: functional, organism-based. The method, boiled down: as §1
The subject of assay [31] is Mycolicibacterium smegmatis. Description: Antimycobacterial activity against Mycobacterium smegmatis atR19 in liquid medium after 48 hrs by two-fold serial dilution method. The class given is functional. The following applies: atR19, 48 h. The method, boiled down: as §3
In assay [32] the test system is Mycolicibacterium smegmatis. Kind of assay: Antimycobacterial activity against Mycobacterium smegmatis atR10 in liquid medium after 48 hrs by two-fold serial dilution method. The class given is functional. The following applies: atR10, 48 h. The method, boiled down:
as §3

For assay [33], the system named is Mycolicibacterium smegmatis. Description: Antimycobacterial activity against Mycobacterium smegmatis MC2 155 in solid medium by two-fold serial dilution method. Type of assay: functional. The method, boiled down: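 M290 soybean-casein agar plates carried two-fold compound dilutions, 8–64 or 8–128 µg/ml, some with extra 20 or 25 µg/ml plates.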
The test system of assay [34] is Mycolicibacterium smegmatis. Description: Antimycobacterial activity against Mycobacterium smegmatis atR40 assessed as decrease in drug resistance development at 40 nmol/disc after 2 to 3 days by paper disc method. The class given is functional, organism-based. The method, boiled down: as §2

For `C[C@@H](O)[C@H]1C(=O)N2C(C(=O)O)=C(SCCNC=N)C[C@H]12`, the outcome in assay [1], in [2], in assay [3] and in [4] was inactive.

As to `CC1COc2c(N3CCN(C)CC3)c(F)cc3c(=O)c(C(=O)O)cn1c23` (centres undefined), the outcome in assay [5], in [6] and in assay [7] was inactive.

Regarding `Cc1cc(C)n(-c2nnc3ncc(Sc4ccccc4)n3n2)n1`, the outcome in assay [8], in [9], in [14], in assay [18], in [19] and in [22] was inactive. In addition, the outcome in assay [25], in [26], in assay [28], in assay [30] and in [34] was inactive. In assay [10], the inhibition zone (IZ) was 11.5 mm. Further, the MIC is > 64 µg/mL in [11]; > 64 µg/mL in [12]; > 64 µg/mL in assay [13]; > 64 µg/mL in [15]; 99 µM (≈ 32 µg/mL) in [16]; > 64 µg/mL in assay [17]. Also, the minimum inhibitory concentration (MIC) in assay [20] was > 64 µg/mL; in [21], > 64 µg/mL; in [23] it was 3.1 µM (≈ 1 µg/mL); in assay [24], > 64 µg/mL; in [27], > 64 µg/mL; in assay [29] it was > 64 µg/mL. For the same molecule, the MIC in [31] is > 64 µg/mL; in [32] it was > 64 µg/mL; in assay [33] it was 61.8 µM (≈ 20 µg/mL).

As a reminder, the MIC is the lowest concentration found to suppress growth. Read a high MIC as weaker potency.
